In ChEMBL document CHEMBL4689842, “EUbOPEN Chemogenomics Library wave 1” (2021):

Test system: U2OS
Experiment: Multiplex assay against U2OS
Assay type: toxicity, cell-based
Conditions: human
Summary of the method: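 Four dyes were applied at seeding to live cells: Hoechst33342, BioTracker Green Microtubule Cytoskeleton Dye, MitoTracker Red and Annexin V Alexa Fluor 680. Imaging after compound addition used a CQ1 microscope at 37°C and 5% CO2. CellPathfinder machine-learning gating then sorted cells into Hoechst high-intensity objects or normal cells, normal cells into healthy, pyknosed or fragmented nuclei, and pyknosed cells into mitotic or apoptotic, with tubulin, mitochondrial-mass and membrane-permeability phenotypes given as per cents of healthy-nucleus cells.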

[1] = 12 h, 1 µM, compound concentration 1 uM, replicate 1
[2] = 12 h, 1 µM, compound concentration 1 uM, replicate 2
[3] = 12 h, 10 µM, compound concentration 10 uM, replicate 1
[4] = 12 h, 10 µM, compound concentration 10 uM, replicate 2
[5] = 24 h, 1 µM, compound concentration 1 uM, replicate 1
[6] = 24 h, 1 µM, compound concentration 1 uM, replicate 2
[7] = 24 h, 10 µM, compound concentration 10 uM, replicate 1
[8] = 24 h, 10 µM, compound concentration 10 uM, replicate 2
[9] = 48 h, 1 µM, compound concentration 1 uM, replicate 1
[10] = 48 h, 1 µM, compound concentration 1 uM, replicate 2
[11] = 48 h, 10 µM, compound concentration 10 uM, replicate 1
[12] = 48 h, 10 µM, compound concentration 10 uM, replicate 2

CN1CCC(=C2c3ccccc3CC(=O)c3sccc32)CC1.O=C(O)/C=C/C(=O)O [KETOTIFEN FUMARATE]
Population Apoptotic (%) [1]: 63% | Population Fragmented Nuclei (%) [1]: 10% | Population Healthy Nuclei (%) [1]: 75% | Population Hoechst High Intensity Objects (%) [1]: 5% | Population Membrane Permeable-Phenotype (%) [1]: 15% | Population Mitochondria Different-Phenotype (%) [1]: 19% | Population Mitotic Cells (%) [1]: 36% | Population Normal (%) [1]: 94% | Population Pyknosed Nuclei (%) [1]: 13% | Population Tubulin-Different-Phenotype (%) [1]: 19% | Total Cell Count [1]: 178 | Population Apoptotic (%) [2]: 75% | Population Fragmented Nuclei (%) [2]: 6% | Population Healthy Nuclei (%) [2]: 87% | Population Membrane Permeable-Phenotype (%) [2]: 10% | Population Mitochondria Different-Phenotype (%) [2]: 12% | Population Mitotic Cells (%) [2]: 25% | Population Pyknosed Nuclei (%) [2]: 6% | Population Tubulin-Different-Phenotype (%) [2]: 9% | Total Cell Count [2]: 56 | Population Apoptotic (%) [3]: 52% | Population Fragmented Nuclei (%) [3]: 15% | Population Healthy Nuclei (%) [3]: 62% | Population Hoechst High Intensity Objects (%) [3]: 5% | Population Membrane Permeable-Phenotype (%) [3]: 15% | Population Mitochondria Different-Phenotype (%) [3]: 90% | Population Mitotic Cells (%) [3]: 48% | Population Normal (%) [3]: 94% | Population Pyknosed Nuclei (%) [3]: 21% | Population Tubulin-Different-Phenotype (%) [3]: 97% | Total Cell Count [3]: 167 | Population Apoptotic (%) [4]: 33% | Population Fragmented Nuclei (%) [4]: 2% | Population Healthy Nuclei (%) [4]: 75% | Population Hoechst High Intensity Objects (%) [4]: 1% | Population Mitotic Cells (%) [4]: 66% | Population Normal (%) [4]: 98% | Population Pyknosed Nuclei (%) [4]: 22% | Population Tubulin-Different-Phenotype (%) [4]: 95% | Total Cell Count [4]: 67 | Population Apoptotic (%) [5]: 48% | Population Healthy Nuclei (%) [5]: 77% | Population Hoechst High Intensity Objects (%) [5]: 5% | Population Membrane Permeable-Phenotype (%) [5]: 8% | Population Mitochondria Different-Phenotype (%) [5]: 16% | Population Mitotic Cells (%) [5]: 52% | Population Normal (%) [5]: 94% | Population Pyknosed Nuclei (%) [5]: 14% | Population Tubulin-Different-Phenotype (%) [5]: 11% | Total Cell Count [5]: 180 | Population Apoptotic (%) [6]: 100% | Population Fragmented Nuclei (%) [6]: 8% | Population Healthy Nuclei (%) [6]: 86% | Population Hoechst High Intensity Objects (%) [6]: 7% | Population Membrane Permeable-Phenotype (%) [6]: 9% | Population Mitochondria Different-Phenotype (%) [6]: 10% | Population Mitotic Cells (%) [6]: 0% | Population Normal (%) [6]: 92% | Population Pyknosed Nuclei (%) [6]: 5% | Population Tubulin-Different-Phenotype (%) [6]: 4% | Total Cell Count [6]: 64 | Population Apoptotic (%) [7]: 62% | Population Fragmented Nuclei (%) [7]: 14% | Population Healthy Nuclei (%) [7]: 59% | Population Hoechst High Intensity Objects (%) [7]: 6% | Population Membrane Permeable-Phenotype (%) [7]: 5% | Population Mitochondria Different-Phenotype (%) [7]: 96% | Population Mitotic Cells (%) [7]: 37% | Population Normal (%) [7]: 93% | Population Pyknosed Nuclei (%) [7]: 25% | Population Tubulin-Different-Phenotype (%) [7]: 85% | Total Cell Count [7]: 186 | Population Apoptotic (%) [8]: 59% | Population Fragmented Nuclei (%) [8]: 6% | Population Healthy Nuclei (%) [8]: 66% | Population Hoechst High Intensity Objects (%) [8]: 2% | Population Membrane Permeable-Phenotype (%) [8]: 22% | Population Mitochondria Different-Phenotype (%) [8]: 98% | Population Mitotic Cells (%) [8]: 40% | Population Normal (%) [8]: 97% | Population Pyknosed Nuclei (%) [8]: 27% | Population Tubulin-Different-Phenotype (%) [8]: 88% | Total Cell Count [8]: 80 | Population Apoptotic (%) [9]: 40% | Population Fragmented Nuclei (%) [9]: 4% | Population Healthy Nuclei (%) [9]: 86% | Population Hoechst High Intensity Objects (%) [9]: 4% | Population Membrane Permeable-Phenotype (%) [9]: 5% | Population Mitochondria Different-Phenotype (%) [9]: 13% | Population Mitotic Cells (%) [9]: 59% | Population Normal (%) [9]: 95% | Population Pyknosed Nuclei (%) [9]: 8% | Population Tubulin-Different-Phenotype (%) [9]: 11% | Total Cell Count [9]: 182 | Population Apoptotic (%) [10]: 28% | Population Fragmented Nuclei (%) [10]: 8% | Population Healthy Nuclei (%) [10]: 80% | Population Hoechst High Intensity Objects (%) [10]: 2% | Population Membrane Permeable-Phenotype (%) [10]: 4% | Population Mitochondria Different-Phenotype (%) [10]: 9% | Population Mitotic Cells (%) [10]: 71% | Population Normal (%) [10]: 97% | Population Pyknosed Nuclei (%) [10]: 11% | Population Tubulin-Different-Phenotype (%) [10]: 7% | Total Cell Count [10]: 63 | Population Apoptotic (%) [11]: 66% | Population Fragmented Nuclei (%) [11]: 12% | Population Healthy Nuclei (%) [11]: 60% | Population Membrane Permeable-Phenotype (%) [11]: 9% | Population Mitochondria Different-Phenotype (%) [11]: 70% | Population Mitotic Cells (%) [11]: 33% | Population Pyknosed Nuclei (%) [11]: 27% | Population Tubulin-Different-Phenotype (%) [11]: 72% | Total Cell Count [11]: 263 | Population Apoptotic (%) [12]: 57% | Population Fragmented Nuclei (%) [12]: 7% | Population Healthy Nuclei (%) [12]: 63% | Population Hoechst High Intensity Objects (%) [12]: 7% | Population Membrane Permeable-Phenotype (%) [12]: 16% | Population Mitochondria Different-Phenotype (%) [12]: 75% | Population Mitotic Cells (%) [12]: 42% | Population Normal (%) [12]: 92% | Population Pyknosed Nuclei (%) [12]: 29% | Population Tubulin-Different-Phenotype (%) [12]: 78% | Total Cell Count [12]: 130

CCCn1c(=O)c2[nH]c(-c3cnn(Cc4cccc(C(F)(F)F)c4)c3)nc2n(CC)c1=O [GS 6201]
Population Apoptotic (%) [1]: 28% | Population Fragmented Nuclei (%) [1]: 8% | Population Healthy Nuclei (%) [1]: 78% | Population Hoechst High Intensity Objects (%) [1]: 9% | Population Membrane Permeable-Phenotype (%) [1]: 14% | Population Mitochondria Different-Phenotype (%) [1]: 5% | Population Mitotic Cells (%) [1]: 71% | Population Normal (%) [1]: 90% | Population Pyknosed Nuclei (%) [1]: 13% | Population Tubulin-Different-Phenotype (%) [1]: 14% | Total Cell Count [1]: 1120 | Population Apoptotic (%) [2]: 42% | Population Fragmented Nuclei (%) [2]: 4% | Population Healthy Nuclei (%) [2]: 88% | Population Hoechst High Intensity Objects (%) [2]: 2% | Population Membrane Permeable-Phenotype (%) [2]: 8% | Population Mitochondria Different-Phenotype (%) [2]: 9% | Population Mitotic Cells (%) [2]: 57% | Population Normal (%) [2]: 97% | Population Pyknosed Nuclei (%) [2]: 7% | Population Tubulin-Different-Phenotype (%) [2]: 28% | Total Cell Count [2]: 75 | Population Apoptotic (%) [3]: 35% | Population Fragmented Nuclei (%) [3]: 34% | Population Healthy Nuclei (%) [3]: 52% | Population Hoechst High Intensity Objects (%) [3]: 19% | Population Membrane Permeable-Phenotype (%) [3]: 51% | Population Mitochondria Different-Phenotype (%) [3]: 31% | Population Mitotic Cells (%) [3]: 64% | Population Normal (%) [3]: 80% | Population Pyknosed Nuclei (%) [3]: 12% | Population Tubulin-Different-Phenotype (%) [3]: 82% | Total Cell Count [3]: 118 | Population Apoptotic (%) [4]: 50% | Population Fragmented Nuclei (%) [4]: 17% | Population Healthy Nuclei (%) [4]: 77% | Population Hoechst High Intensity Objects (%) [4]: 5% | Population Membrane Permeable-Phenotype (%) [4]: 3% | Population Mitochondria Different-Phenotype (%) [4]: 20% | Population Mitotic Cells (%) [4]: 50% | Population Normal (%) [4]: 94% | Population Pyknosed Nuclei (%) [4]: 4% | Population Tubulin-Different-Phenotype (%) [4]: 10% | Total Cell Count [4]: 98 | Population Apoptotic (%) [5]: 27% | Population Fragmented Nuclei (%) [5]: 8% | Population Healthy Nuclei (%) [5]: 82% | Population Hoechst High Intensity Objects (%) [5]: 7% | Population Membrane Permeable-Phenotype (%) [5]: 7% | Population Mitochondria Different-Phenotype (%) [5]: 7% | Population Mitotic Cells (%) [5]: 72% | Population Normal (%) [5]: 92% | Population Pyknosed Nuclei (%) [5]: 8% | Population Tubulin-Different-Phenotype (%) [5]: 8% | Total Cell Count [5]: 2066 | Population Apoptotic (%) [6]: 50% | Population Fragmented Nuclei (%) [6]: 5% | Population Healthy Nuclei (%) [6]: 90% | Population Hoechst High Intensity Objects (%) [6]: 4% | Population Membrane Permeable-Phenotype (%) [6]: 2% | Population Mitochondria Different-Phenotype (%) [6]: 10% | Population Mitotic Cells (%) [6]: 50% | Population Normal (%) [6]: 95% | Population Pyknosed Nuclei (%) [6]: 4% | Population Tubulin-Different-Phenotype (%) [6]: 30% | Total Cell Count [6]: 81 | Population Apoptotic (%) [7]: 64% | Population Fragmented Nuclei (%) [7]: 44% | Population Healthy Nuclei (%) [7]: 41% | Population Hoechst High Intensity Objects (%) [7]: 16% | Population Membrane Permeable-Phenotype (%) [7]: 47% | Population Mitochondria Different-Phenotype (%) [7]: 31% | Population Mitotic Cells (%) [7]: 35% | Population Normal (%) [7]: 83% | Population Pyknosed Nuclei (%) [7]: 14% | Population Tubulin-Different-Phenotype (%) [7]: 58% | Total Cell Count [7]: 133 | Population Apoptotic (%) [8]: 50% | Population Fragmented Nuclei (%) [8]: 17% | Population Healthy Nuclei (%) [8]: 72% | Population Hoechst High Intensity Objects (%) [8]: 3% | Population Membrane Permeable-Phenotype (%) [8]: 5% | Population Mitochondria Different-Phenotype (%) [8]: 11% | Population Mitotic Cells (%) [8]: 50% | Population Normal (%) [8]: 96% | Population Pyknosed Nuclei (%) [8]: 10% | Population Tubulin-Different-Phenotype (%) [8]: 9% | Total Cell Count [8]: 139 | Population Apoptotic (%) [9]: 44% | Population Fragmented Nuclei (%) [9]: 8% | Population Healthy Nuclei (%) [9]: 82% | Population Hoechst High Intensity Objects (%) [9]: 1% | Population Membrane Permeable-Phenotype (%) [9]: 3% | Population Mitochondria Different-Phenotype (%) [9]: 11% | Population Mitotic Cells (%) [9]: 55% | Population Normal (%) [9]: 98% | Population Pyknosed Nuclei (%) [9]: 9% | Population Tubulin-Different-Phenotype (%) [9]: 7% | Total Cell Count [9]: 2377 | Population Apoptotic (%) [10]: 41% | Population Fragmented Nuclei (%) [10]: 2% | Population Healthy Nuclei (%) [10]: 91% | Population Membrane Permeable-Phenotype (%) [10]: 1% | Population Mitochondria Different-Phenotype (%) [10]: 13% | Population Mitotic Cells (%) [10]: 58% | Population Pyknosed Nuclei (%) [10]: 5% | Population Tubulin-Different-Phenotype (%) [10]: 35% | Total Cell Count [10]: 110 | Population Apoptotic (%) [11]: 67% | Population Fragmented Nuclei (%) [11]: 51% | Population Healthy Nuclei (%) [11]: 34% | Population Hoechst High Intensity Objects (%) [11]: 13% | Population Membrane Permeable-Phenotype (%) [11]: 50% | Population Mitochondria Different-Phenotype (%) [11]: 29% | Population Mitotic Cells (%) [11]: 32% | Population Normal (%) [11]: 86% | Population Pyknosed Nuclei (%) [11]: 13% | Population Tubulin-Different-Phenotype (%) [11]: 47% | Total Cell Count [11]: 198 | Population Apoptotic (%) [12]: 22% | Population Fragmented Nuclei (%) [12]: 12% | Population Healthy Nuclei (%) [12]: 80% | Population Hoechst High Intensity Objects (%) [12]: 2% | Population Membrane Permeable-Phenotype (%) [12]: 9% | Population Mitochondria Different-Phenotype (%) [12]: 13% | Population Mitotic Cells (%) [12]: 77% | Population Normal (%) [12]: 97% | Population Pyknosed Nuclei (%) [12]: 6% | Population Tubulin-Different-Phenotype (%) [12]: 13% | Total Cell Count [12]: 214
